# Assay results as given in publication PMC2743114 (Journal of immunological methods, 2009).
# pKi: −log10 of the molar value.
# Tests used:
# mouse IgG1 = assay: Direct ELISA binding of Biotinyl PE to isotype control; conditions: specificity control
# Summary of the method: (§1)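 Biotinyl PE (1μg/mL) was incubated overnight at 37°C with hCD1 dimer or mouse IgG1 isotype control. Incubation was in PBS adjusted with HCl or NaOH to pH 4–10, in plates coated with anti-mouse IgG Fc antibody. A well without biotinylated PE at pH 7 served as background. Assays were run in triplicate.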
# hCD1b dimer [1] = molecular target: T1, hCD1b dimer (Homo sapiens, UniProt P29016); assay: Direct ELISA binding of Biotinyl PE without competitor; conditions: pH 4–10 tested, Biotinyl PE 1μg/mL, overnight 37°C, no competitor
# Summary of the method: as §1
# hCD1c dimer [2] = molecular target: T2, hCD1c dimer (Homo sapiens, UniProt P29017); assay: as above; conditions: pH 4–10 tested, Biotinyl PE 1μg/mL, overnight 37°C, no competitor
# T2 sequence (P29017 18-302 limits assumed): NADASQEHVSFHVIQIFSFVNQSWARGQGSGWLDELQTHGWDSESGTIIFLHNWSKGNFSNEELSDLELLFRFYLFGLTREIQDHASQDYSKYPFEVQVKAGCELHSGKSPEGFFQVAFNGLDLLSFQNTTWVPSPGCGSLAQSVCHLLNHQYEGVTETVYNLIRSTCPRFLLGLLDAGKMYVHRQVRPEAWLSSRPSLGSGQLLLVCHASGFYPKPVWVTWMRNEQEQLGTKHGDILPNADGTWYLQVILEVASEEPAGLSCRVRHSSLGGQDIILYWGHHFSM
# Summary of the method: as §1
# hCD1d dimer [3] = molecular target: T3, hCD1d dimer (Homo sapiens, UniProt P15813); assay: Direct ELISA binding of Biotinyl PE without competitor; conditions: Biotinyl PE 1μg/mL
# T3 sequence (P15813 20-301 limits assumed): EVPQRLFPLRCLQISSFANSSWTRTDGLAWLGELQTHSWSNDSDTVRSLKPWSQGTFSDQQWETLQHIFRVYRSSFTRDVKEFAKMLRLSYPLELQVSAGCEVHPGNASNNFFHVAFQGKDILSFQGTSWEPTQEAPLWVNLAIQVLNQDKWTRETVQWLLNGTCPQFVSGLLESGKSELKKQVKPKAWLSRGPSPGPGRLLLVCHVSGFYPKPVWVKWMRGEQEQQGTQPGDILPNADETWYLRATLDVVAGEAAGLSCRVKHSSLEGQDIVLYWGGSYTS
# hCD1b dimer [4] = molecular target: T1, hCD1b dimer; assay: Competitive ELISA assay; assay type: binding
# Summary of the method: (§2)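 Dimers are hCD1 α1–α3 fused to mouse IgG with β2m, expressed in J558L cells and purified on Protein G. Plates were coated overnight at 4°C with goat anti-mouse IgG Fc (10μg/mL, pH 9.6), then blocked 1 h. Dimer (5μg/mL), competitor lipid and Biotinyl PE (2μg/mL) in PBS were incubated overnight at 37°C and detected with HRP-avidin. Assays were run in triplicate. Ki = IC50/(1+[B-PE]/Kd), with Kd fitted from competitor-free Biotinyl PE titration.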
# hCD1c dimer [5] = molecular target: T2, hCD1c dimer; assay: Competitive ELISA assay; assay type: binding
# Summary of the method: as §2
# hCD1d dimer [6] = molecular target: T3, hCD1d dimer; assay: Competitive ELISA assay; assay type: binding
# Summary of the method: as §2
# T1 sequence (P29016 18-303 limits assumed): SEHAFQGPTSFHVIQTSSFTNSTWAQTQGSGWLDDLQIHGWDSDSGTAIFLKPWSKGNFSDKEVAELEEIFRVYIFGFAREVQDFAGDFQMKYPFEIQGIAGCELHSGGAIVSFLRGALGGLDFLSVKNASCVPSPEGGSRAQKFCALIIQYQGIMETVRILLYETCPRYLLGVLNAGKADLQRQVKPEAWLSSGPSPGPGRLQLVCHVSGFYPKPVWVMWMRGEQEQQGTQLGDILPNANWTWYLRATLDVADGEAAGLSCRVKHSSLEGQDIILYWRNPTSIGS
molecule,measurement,setting,value
"CCCCCCCC/C=C\CCCCCCCC(=O)OC[C@H](COP(=O)(O)OCCNC(=O)CCCC[C@@H]1SC[C@@H]2NC(=O)N[C@@H]21)OC(=O)CCCCCCC/C=C\CCCCCCCC [Biotinyl PE, 1,2-Dioleoyl-sn-Glycero-3-Phosphoethanolamine-N-(Biotinyl)]",binding to mouse IgG1 (isotype control),mouse IgG1,failed to bind
same,optimal pH for binding to CD1b,hCD1b dimer [1],4-5
same,optimal pH for binding to CD1c,hCD1c dimer [2],4-5
same,time to reach a peak level of binding to hCD1d,"hCD1d dimer [3]; 37°C, optimal condition",8 h
same,optimal pH for binding to CD1d,"hCD1d dimer [3]; pH 4–10 tested, overnight 37°C, no competitor",5-7
"CCCCCCCCCCCCCCCCCCCCCCCCCC(=O)N[C@@H](CO[C@H]1O[C@H](CO)[C@H](O)[C@H](O)[C@H]1O)[C@H](O)[C@H](O)CCCCCCCCCCCCCC [α-GalCer, α-galactosylceramide]",pKi,hCD1b dimer [4],5.55
same,pKi,hCD1c dimer [5],5.86
same,pKi,hCD1d dimer [6],7.01
Mycolic acid,"binding to CD1b (inhibition of Biotinyl PE binding), in words",hCD1b dimer [4]; competitive ELISA,unable to detect the binding
